# Experimental data reported in paper PMC3961596 (Advances in Therapy, 2014).
# Tests used:
# [1] = system: urinary glucose excretion; details: healthy subjects; cited from earlier work
# [2] = system: urinary glucose excretion; experiment: MAD study: urinary glucose excretion; assay type: in vivo, human; details: for mean daily UGE (range): administration days 1–7
# Method in brief: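 Subjects took 5 or 10 mg/day or placebo orally for 7 days before breakfast. Urine was pooled over 24 h predose, over 2-h intervals to 16 h and 16–24 h on Days 1 and 7, and every 24 h on other days through Day 14. Glucose was measured on an automated analyzer; daily and 24-h cumulative UGE (g) were derived. Groups were compared with placebo by ANCOVA, with baseline glucose as covariate.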
# [3] = Single ascending dose; assay type: in vivo, human; details: for Cmax / Tmax / k el / Vd/F / half-life: human, plasma, po; for k el: λz
# Method in brief: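 Healthy Japanese men received a single oral dose (1–25 mg) or placebo with 200 mL water under fasting conditions. The 5 mg group was redosed preprandially 8 days later, followed by a standardized ~630 kcal meal. Plasma and urine were collected to 48 h (96 h at 15 and 25 mg) and assayed by HPLC–MS/MS (urine LLOQ 0.5 ng/mL). Analysis was noncompartmental: AUClast by trapezoidal rule, AUCinf extrapolated. Dose proportionality used a power model; food effect used preprandial/fasting geometric mean ratios with 90% CI (mixed model).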
# [4] = system: healthy male Japanese subjects; experiment: Assessment of safety in the SAD and MAD studies; assay type: in vivo, human
# [5] = system: urinary glucose excretion; experiment: SAD study: urinary glucose excretion; assay type: in vivo, human
# Method in brief: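 After a single oral fasting dose (1–25 mg) or placebo, urine was pooled over 24 h predose and over intervals from 0–2 to 24–48 h post-dose, extended to 96 h for 15 and 25 mg. Aliquots were kept at 4 °C, and glucose was measured on an automated analyzer. UGE (g) was computed per collection period and as 24-h cumulative.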
# [6] = 7-day multiple ascending dose; assay type: in vivo, human; details: for mean daily urinary luseogliflozin excretion rate (% of daily dose): Days 1–7, range; for mean urinary luseogliflozin excretion rate: Days 1–11 (96 h after the last administration); for AUC / AUC(0-inf): po
# Method in brief: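 In healthy Japanese men, 5 or 10 mg/day or placebo was given orally for 7 days with 200 mL water just before breakfast, with a standardized ~630 kcal meal on Days 1 and 7. Heparin plasma was sampled to 12 h after the first dose, predose on Days 2–7, and to 96 h after the last dose. Plasma and urine were assayed by HPLC–MS/MS, and parameters derived noncompartmentally (AUCinf Day 1, AUC0–24 Day 7); accumulation was assessed by comparing these.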
# [7] = animal study; cited from earlier work
# [8] = system: SGLT2; details: read-out: 50% inhibitory concentration (IC50) for SGLT2; cited from earlier work
# [9] = system: plasma glucose; experiment: Plasma glucose concentrations in the SAD and MAD studies; assay type: in vivo, human; details: healthy subjects, vs placebo
# [10] = system: SGLT1; details: cited from earlier work
# [11] = SAD, 5 mg, N = 8, estimated value (90% CI)
# [12] = both studies (SAD 1–25 mg, MAD 5 or 10 mg/day 7 days)
compound,measurement,setting,value
Cc1ccc([C@@H]2O[C@H](CO)[C@@H](O)[C@H](O)[C@H]2O)cc1Cc1ccc(-c2ccc(F)cc2)s1 [canagliflozin],maximum amount of daily UGE after multiple dose,[1],50 to 55 g/day
same,maximum amount of daily UGE after single dose,[1],approximately 70 g/day
CCOc1ccc(Cc2cc([C@@H]3O[C@H](CO)[C@@H](O)[C@H](O)[C@H]3O)ccc2Cl)cc1 [dapagliflozin],maximum amount of daily UGE after multiple dose,[1],50 to 55 g/day
same,maximum amount of daily UGE after single dose,[1],approximately 70 g/day
OC[C@H]1O[C@@H](c2ccc(Cl)c(Cc3ccc(O[C@H]4CCOC4)cc3)c2)[C@H](O)[C@@H](O)[C@@H]1O [empagliflozin],maximum amount of daily UGE after multiple dose,[1],50 to 55 g/day
same,maximum amount of daily UGE after single dose,[1],approximately 70 g/day
OC[C@H]1O[C@@H](c2ccc(F)c(Cc3cc4ccccc4s3)c2)[C@H](O)[C@@H](O)[C@@H]1O [ipragliflozin],maximum amount of daily UGE after multiple dose,[1],50 to 55 g/day
same,maximum amount of daily UGE after single dose,[1],approximately 70 g/day
"CCOc1ccc(Cc2cc([C@@H]3S[C@H](CO)[C@@H](O)[C@H](O)[C@H]3O)c(OC)cc2C)cc1 [luseogliflozin, (1S)-1,5-anhydro-1-[5-(4-ethoxybenzyl)-2-methoxy-4-methylphenyl]-1-thio-D-glucitol]",mean daily UGE on Day 7,[2]; 5 mg,58.0 g
same,mean daily UGE (range),[2]; 5 mg,57.2 to 65.5 g
same,mean daily UGE on Day 7,[2]; 10 mg,62.7 g
same,mean daily UGE (range),[2]; 10 mg,62.7 to 76.9 g
same,mean daily UGE after the last administration,[2]; both 5 and 10 mg doses,about 60 g
same,effect of food on pharmacokinetics,"[3]; SAD, 5 mg preprandial vs fasting",food had little effect on luseogliflozin pharmacokinetics
same,AUCinf ratio preprandial/fasting,[3]; [11],105 (101–110) %
same,AUClast ratio preprandial/fasting,[3]; [11],105 (101–109) %
same,C max ratio preprandial/fasting,[3]; [11],107 (89.9–127) %
same,mean plasma concentration as % of C max,"[3]; SAD, by 48 h after administration",2–3%
same,dose proportionality,"[3]; SAD, dose range 1–25 mg",dose proportionality was observed
same,mean urinary luseogliflozin excretion rate (% of each dose),"[3]; SAD, single administration, fasting, range over doses",3.36–4.40%
same,CL/F,"[3]; SAD, single oral 1 mg, fasting, N = 3, mean ± SD",3.02 ± 0.489 L/h
same,CL/F,"[3]; SAD, single oral 3 mg, fasting, N = 8, mean ± SD",3.16 ± 0.744 L/h
same,CL/F,"[3]; SAD, single oral 5 mg, fasting, N = 8, mean ± SD",2.80 ± 0.465 L/h
same,CL/F,"[3]; SAD, single oral 5 mg, preprandial, N = 8, mean ± SD",2.64 ± 0.362 L/h
same,CL/F,"[3]; SAD, single oral 9 mg, fasting, N = 8, mean ± SD",2.98 ± 0.326 L/h
same,CL/F,"[3]; SAD, single oral 15 mg, fasting, N = 8, mean ± SD",2.99 ± 0.483 L/h
same,CL/F,"[3]; SAD, single oral 25 mg, fasting, N = 8, mean ± SD",2.99 ± 0.436 L/h
same,Cmax,[3]; 1 mg,38.2 ± 4.86 ng/mL
same,Tmax,[3]; 1 mg,0.667 ± 0.289 h
same,k el,"[3]; 1 mg, SAD, single oral 1 mg, fasting, N = 3, mean ± SD",1.85e-05 s⁻¹
same,Cmax,[3]; 3 mg,116 ± 24.6 ng/mL
same,Tmax,[3]; 3 mg,0.75 ± 0.267 h
same,k el,"[3]; 3 mg, SAD, single oral 3 mg, fasting, N = 8, mean ± SD",2.11e-05 s⁻¹
same,Cmax,[3]; 5 mg,187 ± 27.3 ng/mL
same,Tmax,[3]; 5 mg,1.06 ± 0.496 h
same,Vd/F,[3]; 5 mg,38.9 ± 4.97 L
same,half-life,[3]; 5 mg,10.3 ± 1.02 h
same,k el,"[3]; 5 mg, SAD, single oral 5 mg, fasting, N = 8, mean ± SD",2.01e-05 s⁻¹
same,Cmax,[3]; 9 mg,312 ± 45.2 ng/mL
same,Tmax,[3]; 9 mg,1.25 ± 0.598 h
same,k el,"[3]; 9 mg, SAD, single oral 9 mg, fasting, N = 8, mean ± SD",1.96e-05 s⁻¹
same,Vd/F,[3]; 15 mg,60.5 ± 31 L
same,half-life,[3]; 15 mg,13.8 ± 5.76 h
same,k el,"[3]; 15 mg, SAD, single oral 15 mg, fasting, N = 8, mean ± SD",1.57e-05 s⁻¹
same,Vd/F,[3]; 25 mg,54.7 ± 13.7 L
same,k el,"[3]; 25 mg, SAD, single oral 25 mg, fasting, N = 8, mean ± SD",1.56e-05 s⁻¹
same,Tmax,[3]; male,0.667 to 2.25 h
same,half-life,[3]; male,9.23 to 13.8 h
same,Vd/F,"[3]; male, 1 mg",45.3 ± 6.88 L
same,half-life,"[3]; male, 1 mg",10.4 ± 0.552 h
same,Vd/F,"[3]; male, 3 mg",41.4 ± 7.17 L
same,half-life,"[3]; male, 3 mg",9.23 ± 0.95 h
same,Cmax,"[3]; male, 5 mg",205 ± 53.5 ng/mL
same,Tmax,"[3]; male, 5 mg",0.75 ± 0.535 h
same,Vd/F,"[3]; male, 5 mg",38.7 ± 4.11 L
same,half-life,"[3]; male, 5 mg",9.72 ± 1.17 h
same,Vd/F,"[3]; male, 9 mg",42.4 ± 5.4 L
same,Cmax,"[3]; male, 15 mg",544 ± 143 ng/mL
same,Cmax,"[3]; male, 25 mg",721 ± 123 ng/mL
same,"changes in renal function test values, blood and urine electrolytes, body weight, vital signs, electrocardiography",[4]; MAD,no clinically significant changes
same,severity of AEs,[4]; MAD,mild and reversible
same,AE diarrhoea,"[4]; MAD, 10 mg",1 subject
same,AE occult blood positive,"[4]; MAD, 10 mg",1 subject
same,subjects with AEs,"[4]; MAD, 16 subjects received luseogliflozin",2 subjects
same,Escherichia coli and Klebsiella oxytoca in urine,"[4]; MAD, after drug administration",less than 10^3 colony forming units/mL
same,"changes in renal function test values, blood and urine electrolytes",[4]; SAD,no clinically significant changes
same,severity of AEs,[4]; SAD,"mild, reversible, and did not appear to be dose-related"
same,AE occult blood positive,"[4]; SAD, 3 mg",2 subjects
same,AE beta 2 microglobulin urine increased,"[4]; SAD, 9 mg",1 subject
same,AE diarrhoea,"[4]; SAD, 25 mg",1 subject
same,AE urethritis,"[4]; SAD, 25 mg",1 subject
same,subjects with AEs,"[4]; SAD, 43 subjects received luseogliflozin",7 subjects
same,hypoglycemia,[4]; [12],no cases of hypoglycemia
same,serious AEs or AEs leading to discontinuation,[4]; [12],no serious AEs or AEs leading to discontinuation were observed
same,increase in 24-h UGE between 1 and 5 mg,[5],2.7 fold
same,increase in 24-h UGE from 5 to 25 mg,[5],1.4 fold
same,maximum of mean UGE for 24 h,[5],approximately 70 g
same,mean UGE for 24 h after administration,[5]; 1 mg,18.9 g
same,mean UGE from 24 to 48 h after administration,[5]; 1 mg,2.53 g
same,mean UGE for 24 h after administration,[5]; 3 mg,36.8 g
same,mean UGE from 24 to 48 h after administration,[5]; 3 mg,12.5 g
same,mean UGE for 24 h after administration,[5]; 5 mg,50.2 g
same,mean UGE from 24 to 48 h after administration,[5]; 5 mg,21.3 g
same,mean UGE for 24 h after administration,[5]; 9 mg,54.3 g
same,mean UGE from 24 to 48 h after administration,[5]; 9 mg,37.5 g
same,mean UGE for 24 h after administration,[5]; 15 mg,60.7 g
same,mean UGE from 24 to 48 h after administration,[5]; 15 mg,48.4 g
same,mean UGE for 24 h after administration,[5]; 25 mg,70.9 g
same,mean UGE from 24 to 48 h after administration,[5]; 25 mg,62.7 g
same,mean daily urinary luseogliflozin excretion rate (% of daily dose),"[6]; MAD, 5 mg",3.74–4.69%
same,mean urinary luseogliflozin excretion rate,"[6]; MAD, 5 mg",4.58%
same,CL/F,"[6]; MAD, 5 mg/day oral before breakfast, Day 1, N = 8, mean ± SD",2.72 ± 0.648 L/h
same,CL/F,"[6]; MAD, 5 mg/day oral before breakfast, Day 7, N = 8, mean ± SD",2.61 ± 0.537 L/h
same,mean daily urinary luseogliflozin excretion rate (% of daily dose),"[6]; MAD, 10 mg",3.58–4.23%
same,mean urinary luseogliflozin excretion rate,"[6]; MAD, 10 mg",4.12%
same,CL/F,"[6]; MAD, 10 mg/day oral before breakfast, Day 1, N = 8, mean ± SD",3.05 ± 0.628 L/h
same,CL/F,"[6]; MAD, 10 mg/day oral before breakfast, Day 7, N = 8, mean ± SD",3.00 ± 0.612 L/h
same,accumulation potential,"[6]; MAD, 7 days, AUCinf Day 1 vs AUCτ Day 7",No accumulation potential
same,"trough concentrations, steady state","[6]; MAD, value just before each administration",reached a steady state by Day 7
same,AUC,"[6]; human, plasma, 5 mg/day",1980 ng·h/mL
same,AUC(0-inf),"[6]; human, plasma, 5 mg/day",1930 ng·h/mL
same,AUC,"[6]; human, plasma, 10 mg/day",3470 ng·h/mL
same,AUC(0-inf),"[6]; human, plasma, 10 mg/day",3430 ng·h/mL
same,half-life,"[6]; male, human, plasma, oral, mean T 1/2 after 7-day repeat administration (range), MAD, 5 and 10 mg/day, Day 7",9.14 to 10.7 h
same,concentration in the kidney vs plasma,[7],higher concentration in the kidney than in the plasma
same,IC50,[8],2.26 nM
same,effect on fasting plasma glucose levels,[9],did not produce clinically significant decreases in fasting plasma glucose levels
same,selectivity: SGLT2 IC50 lower than IC50 for SGLT1,[10],"1,765 fold"
